{"data": "Measurements from different studies", "BMP2K": "BMP-2-inducible protein kinase (BMP2K, Homo sapiens, UniProt Q9NSY1)", "murC": "UDP-N-acetylmuramate--L-alanine ligase (murC, Escherichia coli K-12, UniProt P17952)", "Trypanothione synthetase": "Trypanothione synthetase (Trypanosoma cruzi, UniProt Q9GT49)", "MTNR1A": "Melatonin receptor type 1A (MTNR1A, Homo sapiens, UniProt P48039)", "BRWD3": "BRWD3 (Homo sapiens, UniProt Q6RI45)", "Grm1": "Metabotropic glutamate receptor 1 (Grm1, Rattus norvegicus, UniProt P23385)"}
{"SMILES": "O=C(NCCCNc1nc(Nc2cccc(CN3CCOCC3)c2)ncc1C1CC1)C1CCC1", "target": "BMP2K", "assay": "enzyme activity, inhibitor, radiometric", "setting": "1 µM", "measurement": "remaining activity", "result": "3%"}
{"SMILES": "N#Cc1ccc(COc2ccccc2C=NNS(=O)(=O)c2ccccc2[N+](=O)[O-])cc1", "target": "murC", "assay": "enzyme activity, inhibitor, absorbance", "setting": "100 µM", "measurement": "remaining activity", "result": "95%"}
{"SMILES": "c1cc(CN2CCOCC2)cc(Nc2ncc(C3CC3)c(NCCc3c[nH]cn3)n2)c1", "target": "BMP2K", "assay": "enzyme activity, inhibitor, radiometric", "setting": "1 µM", "measurement": "remaining activity", "result": "18%"}
{"SMILES": "O=C(CN1C(=O)Cc2c([nH]c3ccc(Br)cc23)-c2ccc(Cl)cc21)NC1=NCCS1", "target": "Trypanothione synthetase", "assay": "enzyme activity, inhibitor, absorbance", "setting": "30 µM", "measurement": "inhibition", "result": "16%"}
{"SMILES": "Cc1ccc(C(=O)Nc2ccc(CN3CCN(C)CC3)c(C(F)(F)F)c2)cc1C#Cc1cnc2cccnn12", "target": "Ephrin type-B receptor 6 (EPHB6, Homo sapiens, UniProt O15197)", "assay": "cell-free assay", "setting": "23.5 nM", "measurement": "remaining signal", "result": "85%"}
{"SMILES": "FC(F)(F)Oc1cccc(-c2cnc3ccc(-c4ccncc4)nn23)c1", "target": "Serine/threonine-protein kinase MRCK gamma (CDC42BPG, Homo sapiens, UniProt Q6DT37)", "assay": "cell-free assay, competition with immobilised ligand", "setting": "5 µM", "measurement": "remaining binding", "result": "18%"}
{"SMILES": "Cc1nn(CC(F)(F)F)cc1Nc1ncc(C2CC2)c(NCCCNC(=O)C2CCC2)n1", "target": "BMP2K", "assay": "enzyme activity, inhibitor, radiometric", "setting": "1 µM", "measurement": "remaining activity", "result": "73%"}
{"SMILES": "CCN(Cc1ccccc1C(F)(F)F)C(=O)C1CCN(S(=O)(=O)c2ccc3[nH]ncc3c2)CC1", "target": "B2 bradykinin receptor (BDKRB2, Homo sapiens, UniProt P30411)", "assay": "ligand displacement, radioligand", "setting": "10 µM", "measurement": "inhibition", "result": "11%"}
{"SMILES": "NS(=O)(=O)c1ccc(CNc2ccnc(Nc3cccc(NC(=O)N4CCCC4)c3)n2)cc1", "target": "BMP2K", "assay": "enzyme activity, inhibitor, radiometric", "setting": "1 µM", "measurement": "remaining activity", "result": "80%"}
{"SMILES": "COc1cc2c(CCNC(C)=O)c[nH]c2cc1I", "target": "MTNR1A", "assay": "cAMP, agonist, TR-FRET", "system": "CHO-K1", "setting": "20 min", "measurement": "Emax", "result": "98%"}
{"SMILES": "O=C(c1ccc(F)cc1)N(Cc1ccccc1)C1CCCCC1", "target": "Substance-P receptor (TACR1, Homo sapiens, UniProt P25103)", "assay": "cell-free assay", "setting": "10 µM", "measurement": "inhibition", "result": "20%"}
{"SMILES": "COc1cc2c(CCNC(C)=O)c(I)[nH]c2cc1[N+](=O)[O-]", "target": "MTNR1A", "assay": "GTPγS binding, agonist, radiometric", "setting": "cell membranes", "measurement": "Emax", "result": "72%"}
{"SMILES": "N#Cc1ccc(COc2ccccc2C=NNS(=O)(=O)Cc2ccccc2F)cc1", "target": "murC", "assay": "enzyme activity, inhibitor, absorbance", "setting": "100 µM", "measurement": "remaining activity", "result": "59%"}
{"SMILES": "O=C(Nc1cccc(Nc2ncc(Br)c(NCCc3cnc[nH]3)n2)c1)N1CCCC1", "target": "BMP2K", "assay": "enzyme activity, inhibitor, radiometric", "setting": "1 µM", "measurement": "remaining activity", "result": "2%"}
{"SMILES": "O=C(Nc1ccc(C=NNS(=O)(=O)c2ccc3ccccc3c2)cc1)c1ccccc1Br", "target": "murC", "assay": "enzyme activity, inhibitor, absorbance", "setting": "100 µM", "measurement": "remaining activity", "result": "41%"}
{"SMILES": "Cc1cnc(Nc2ccc(OCCN3CCCC3)cc2)nc1Nc1cccc(S(=O)(=O)NC(C)(C)C)c1", "target": "BRWD3", "assay": "thermal stability, DSF", "setting": "10 µM", "measurement": "ΔTm", "result": "0.58 °C"}
{"SMILES": "COc1cc(NC(C)=O)c(Cl)cc1C(=O)Nc1nccs1", "target": "Prostaglandin G/H synthase 1 (PTGS1, Homo sapiens, UniProt P23219)", "assay": "enzyme activity, inhibitor", "setting": "10 µM", "measurement": "inhibition", "result": "72%"}
{"SMILES": "O=C(CN1C(=O)Cc2c([nH]c3ccc(Br)cc23)-c2ccc(Cl)cc21)N1CCCCC1", "target": "Trypanothione synthetase", "assay": "enzyme activity, inhibitor, absorbance", "setting": "30 µM", "measurement": "inhibition", "result": "7.1%"}
{"SMILES": "COc1cc(I)c2[nH]cc(CCNC(C)=O)c2c1", "target": "MTNR1A", "assay": "GTPγS binding, agonist, radiometric", "setting": "cell membranes", "measurement": "Emax", "result": "39%"}
{"SMILES": "Oc1ccc(-c2nc(-c3ccncc3)c(-c3ccc(F)cc3)[nH]2)cc1", "target": "BRWD3", "assay": "thermal stability, DSF", "setting": "10 µM", "measurement": "ΔTm", "result": "0.66 °C"}
{"SMILES": "O=C(Nc1ccc(S(=O)(=O)N2CCC(Cl)CC2)cc1)c1ccc([N+](=O)[O-])o1", "target": "MTNR1A", "assay": "ligand displacement, radioligand", "setting": "10 µM", "measurement": "inhibition", "result": "8%"}
{"SMILES": "COc1ccc2[nH]cc(CCNC(C)=O)c2c1I", "target": "MTNR1A", "assay": "cAMP, agonist, TR-FRET", "system": "CHO-K1", "setting": "20 min", "measurement": "Emax", "result": "90%"}
{"SMILES": "NS(=O)(=O)c1ccc(CNc2nc(Nc3cccc(NC(=O)N4CCCC4)c3)ncc2C2CC2)cc1", "target": "BMP2K", "assay": "enzyme activity, inhibitor, radiometric", "setting": "1 µM", "measurement": "remaining activity", "result": "64%"}
{"SMILES": "CCc1ccc2scc(CCNC(C)=O)c2c1", "target": "MTNR1A", "assay": "cAMP, agonist, TR-FRET", "system": "CHO-K1", "setting": "20 min", "measurement": "Emax", "result": "75%"}
{"SMILES": "Cc1cc(NC(=O)c2cccc3cc(-c4cccc5[nH]nc(N)c45)ccc23)ccc1F", "target": "MAPK/MAK/MRK overlapping kinase (MOK, Homo sapiens, UniProt Q9UQ07)", "assay": "enzyme activity, inhibitor", "setting": "0.1 µM", "measurement": "activity vs control", "result": "95%"}
{"SMILES": "O=C(Nc1ccc(N2C(=O)c3ccccc3C2=O)c(Cl)c1)c1ncccc1O", "target": "Grm1", "assay": "calcium signal, positive allosteric modulator", "system": "T-REx-293", "measurement": "Emax", "result": "105%"}
{"SMILES": "COc1ccc2cccc(CCNC(C)=O)c2c1", "target": "MTNR1A", "assay": "β-arrestin recruitment, agonist", "system": "CHO-K1", "setting": "90 min", "measurement": "Emax", "result": "96%"}
{"SMILES": "CCCOc1ccc(OC)c(F)c1C(=O)c1ccc(C(=O)N[C@@H]2CNC[C@H]2NC(=O)c2ccc3[nH]ncc3c2)cc1", "target": "Rho-associated protein kinase 2 (ROCK2, Homo sapiens, UniProt O75116)", "assay": "enzyme activity, inhibitor", "setting": "0.1 µM", "measurement": "remaining activity", "result": "25%"}
{"SMILES": "Cc1nn(CC(F)(F)F)cc1Nc1ncc(Br)c(NCc2ccc(S(N)(=O)=O)cc2)n1", "target": "BMP2K", "assay": "enzyme activity, inhibitor, radiometric", "setting": "1 µM", "measurement": "remaining activity", "result": "30%"}
{"SMILES": "Cc1cccnc1C(=O)Nc1ccc(N2C(=O)c3ccccc3C2=O)c(Cl)c1", "target": "Grm1", "assay": "calcium signal, positive allosteric modulator", "system": "T-REx-293", "measurement": "Emax", "result": "109%"}
{"SMILES": "CNC(=O)CN1C(=O)Cc2c([nH]c3ccc(Br)cc23)-c2ccc(Cl)cc21", "target": "Trypanothione synthetase", "assay": "enzyme activity, inhibitor, absorbance", "setting": "30 µM", "measurement": "inhibition", "result": "22.8%"}
{"SMILES": "O=C(Nc1ccc(C=NNS(=O)(=O)c2ccc3ccccc3c2)cc1)c1cc([N+](=O)[O-])cc([N+](=O)[O-])c1", "target": "murC", "assay": "enzyme activity, inhibitor, absorbance", "setting": "100 µM", "measurement": "remaining activity", "result": "72%"}
{"SMILES": "NC(=O)CN1C(=O)Cc2c([nH]c3ccc(Br)cc23)-c2ccc(Cl)cc21", "target": "Trypanothione synthetase", "assay": "enzyme activity, inhibitor, absorbance", "setting": "30 µM", "measurement": "inhibition", "result": "5.2%"}
{"SMILES": "O=C(Cc1ccc2c(c1)OCO2)Oc1ccccc1C=NNS(=O)(=O)c1ccc2ccccc2c1", "target": "murC", "assay": "enzyme activity, inhibitor, absorbance", "setting": "100 µM", "measurement": "remaining activity", "result": "57%"}
{"SMILES": "O=C(c1ccc(Cl)cc1)N(Cc1ccccc1)C1CCCCC1", "target": "5-hydroxytryptamine receptor 2C (HTR2C, Homo sapiens, UniProt P28335)", "assay": "ligand displacement, radioligand", "setting": "10 µM", "measurement": "inhibition", "result": "-5.5%"}
{"SMILES": "COc1ccc2ncn(CCNC(C)=O)c2c1", "target": "MTNR1A", "assay": "GTPγS binding, agonist, radiometric", "setting": "cell membranes", "measurement": "Emax", "result": "53%"}
